ChEMBL document CHEMBL4334446, “Evaluating the effects of fluorine on biological properties and metabolic stability of some antitubulin 3-substituted 7-phenyl-pyrroloquinolinones” (Eur J Med Chem, 2019)

Legend:
[1] = Stability in phosphate buffer at pH 7.4 at 10 uM incubated for 30 mins by HPLC analysis; type: physicochemical; details: pH 7.4, 0.5 h
Summary of the method: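 No microsomes or NADPH: compound (10 μM final) held in 0.1 M KH₂PO₄ pH 7.4 at 37 °C. Samples taken at 0 and 30 min, quenched with ice-cold acetonitrile, centrifuged, analysed by HPLC with fluorescence detection. Percent parent remaining relative to 0 min; mean ± SD, n = 3.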

Tubulin = Tubulin (Bos taurus, UniProt Q6B856+Q862L2+Q862F3); assay: Inhibition of bovine brain tubulin polymerization preincubated for 15 mins followed by GTP addition and measured for 20 mins by turbidimetry-based spectrophotometric method
Summary of the method: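 Bovine brain tubulin (10 µM) was preincubated with varying compound concentrations in 0.8 M monosodium glutamate, pH 6.6, for 15 min at 30 °C, then cooled to 0 °C. GTP was added to 0.4 mM final and the mix warmed to 30 °C. Turbidity was followed at 350 nm. IC50 = concentration inhibiting extent of assembly 50% after 20 min.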

[2] = Selectivity ratio of GI50 for PHA-stimulated human PBL cells to GI50 for human Jurkat cells incubated for 72 hrs by MTT assay
Summary of the method: (§1)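 Leukemia cells (CEM, DND-41, Jurkat) were grown in RPMI-1640 at 8×10³ cells/well and left 18 h. Donor PBL were gradient-separated, held overnight, and non-adherent cells set at 5×10^5 cells/mL with 2.5 µg/mL PHA. Both were exposed 72 h at 37 °C to graded compound concentrations, read by MTT. The ratio is PBL GI50 over leukemia GI50.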

CCRF-CEM = assay: Growth inhibition of human CEM cells incubated for 72 hrs by MTT assay; type: functional
Summary of the method: (§2)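 Leukemia lines were grown in RPMI-1640; the CEM^Vbl-100 medium also contained 100 ng/mL vinblastine. Cells were seeded at 8 × 10³ per well and left 18 h at 37 °C, 5% CO2. Medium was then replaced with fresh medium holding graded compound concentrations (DMSO stocks), in triplicate, for 72 h. Viability was read by MTT, and GI50 = concentration inhibiting proliferation 50%.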

[3] = Metabolic stability in human liver microsomes assessed as half life at 10 uM incubated for 30 mins in presence of NADPH by HPLC analysis; type: ADME, Microsome
Summary of the method: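 Compound (10 µM) was incubated at 37 °C with 0.5 mg/mL pooled HLMs and 1 mM NADPH in 0.1 M KH2PO4 pH 7.4, sampled at 0, 2, 5, 15 and 30 min. Controls without NADPH, or buffer only, ran 0 and 30 min. Parent was quantified by HPLC-fluorescence as % of the 0 min level, n = 3. t1/2 = 0.693/k, with k from regression of ln % remaining versus time.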

[4] = Selectivity ratio of GI50 for human PBL cells to GI50 for human CEM cells incubated for 72 hrs by MTT assay; type: functional
Summary of the method: as §1, with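 “overnight in RPMI-1640/10% FBS,” for “overnight,”, “without PHA (resting).” for “with 2.5 µg/mL PHA.”, “h” for “h at 37 °C”, “graded” for “graded compound”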

[5] = Time-dependent metabolic stability in human liver microsomes at 10 uM incubated for 30 mins in presence of NADPH by HPLC analysis; type: ADME, Microsome; details: 0.5 h
Summary of the method: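 Pooled mixed-gender HLMs (0.5 mg/mL) plus 1 mM NADPH in 0.1 M KH₂PO₄ pH 7.4, compound 10 μM final, 37 °C. Reaction started with microsomes after 3-min equilibration. Stopped with ice-cold acetonitrile at 0, 2, 5, 15, 30 min, then HPLC-fluorescence of supernatant. Percent remaining vs 0 min (mean ± SD, n = 3). Half-life = 0.693/k from linear regression of Ln % remaining vs time.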

MCF7 = assay: Growth inhibition of human MCF7 cells incubated for 72 hrs by MTT assay; type: functional; details: MCF7, 72 h
[6] = Growth inhibition of PHA-stimulated human PBL cells incubated for 72 hrs by MTT assay; type: cell-based; details: PHA-stimulated PBL cells (peripheral blood lymphocytes)
Summary of the method: (§3)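 PBL from healthy donors were isolated on a Lymphoprep gradient, held overnight in RPMI-1640 with 10% FBS, and the non-adherent cells resuspended at 5 × 10^5 cells/mL. Proliferating cultures got 2.5 µg/mL PHA; resting cultures got none. Compound was added at several concentrations for 72 h and viability read by MTT. GI50 reported as mean ± SEM of three experiments.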

[7] = Selectivity ratio of GI50 for PHA-stimulated human PBL cells to GI50 for human CEM cells incubated for 72 hrs by MTT assay; summary of the method: as §1
RS4-11 = assay: Growth inhibition of human RS4:11 cells incubated for 72 hrs by MTT assay; type: functional; details: RS4-11, 72 h; summary of the method: as §2
Tubulin (Bos taurus) = Tubulin (Bos taurus) (UniProt Q6B856+Q862L2+Q862F3); assay: Inhibition of [3H]colchicine binding to bovine brain tubulin at 5 uM relative to control
Summary of the method: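 Bovine brain tubulin at 1 µM was incubated with 5 µM [3H]colchicine and the test compound at 5 µM. Inhibition of colchicine binding was measured relative to a control.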

[8] = Metabolic stability in human liver microsomes at 10 uM incubated for 30 mins in phosphate buffer at pH 7.4 by HPLC analysis; type: ADME, Microsome; details: pH 7.4, 0.5 h
Summary of the method: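 Test compound (10 μM, final) incubated at 37 °C with pooled mixed-gender HLMs (0.5 mg/mL) in 0.1 M KH₂PO₄ pH 7.4 without NADPH. Sampled at 0 and 30 min, quenched with ice-cold acetonitrile, centrifuged, supernatant analysed by HPLC with fluorescence detection (ex 344/em 493 nm). Percent remaining calculated from peak area relative to 0 min; mean ± SD, n = 3.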

[9] = Growth inhibition of human PBL cells incubated for 72 hrs by MTT assay; type: cell-based; details: PBL cells (peripheral blood lymphocytes); summary of the method: as §3
[10] = Selectivity ratio of GI50 for human PBL cells to GI50 for human Jurkat cells incubated for 72 hrs by MTT assay
Summary of the method: as §1, with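 “overnight in RPMI-1640/10% FBS,” for “overnight,”, “without PHA (resting).” for “with 2.5 µg/mL PHA.”, “h” for “h at 37 °C”, “graded” for “graded compound”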

[11] = Metabolic stability in human liver microsomes at 10 uM incubated for 15 mins in presence of NADPH and non-selective CYP inhibitor quercetin by HPLC analysis; type: ADME, Microsome; details: 0.25 h
Summary of the method: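 Compound (10 µM) was incubated 0 and 15 min at 37 °C with pooled HLMs and 1 mM NADPH in 0.1 M KH2PO4 pH 7.4, with or without 100 µM quercetin. Parent remaining was measured by HPLC-fluorescence relative to 0 min; mean ± SD, n = 3.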

HeLa = assay: Growth inhibition of human HeLa cells incubated for 72 hrs by MTT assay; type: functional
[12] = Selectivity ratio of GI50 for PHA-stimulated human PBL cells to GI50 for human DND41 cells incubated for 72 hrs by MTT assay; summary of the method: as §1
HL-60 = assay: Growth inhibition of human HL60 cells incubated for 72 hrs by MTT assay; type: functional; details: HL-60, 72 h; summary of the method: as §2
[13] = Selectivity ratio of GI50 for human PBL cells to GI50 for human DND41 cells incubated for 72 hrs by MTT assay
Summary of the method: as §1, with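 “overnight in RPMI-1640/10% FBS,” for “overnight,”, “without PHA (resting).” for “with 2.5 µg/mL PHA.”, “h” for “h at 37 °C”, “graded” for “graded compound”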

Jurkat = assay: Growth inhibition of human Jurkat cells incubated for 72 hrs by MTT assay; type: functional; summary of the method: as §2

| Stability [1] | IC50 (Tubulin) | GI50 (CCRF-CEM) | half-life at 10 µM [3] | Stability [5] | GI50 (MCF7) | GI50 (RS4-11) | inhibition (Tubulin (Bos taurus)) | Stability [8] | Stability [11] | GI50 (HeLa) | GI50 (HL-60) | Compound | RatioGI50 [2] | RatioGI50 [4] | GI50 at 72 h [6] | RatioGI50 [7] | GI50 at 72 h [9] | RatioGI50 [10] | RatioGI50 [12] | RatioGI50 [13] | other results |
| --- | --- | --- | --- | --- | --- | --- | --- | --- | --- | --- | --- | --- | --- | --- | --- | --- | --- | --- | --- | --- | --- |
| Stable | 960 nM | 3.1 nM | 11.4 min | Unstable | 247 nM | 0.09 nM | 77% | Stable | Stable | 1.2 nM | 0.17 nM | CCn1ccc2c3c(=O)cc(-c4ccccc4F)[nH]c3ccc21 | 10000 - 30000 | 10000 - 30000 | 15200 nM | 10000 - 30000 | 28000 nM | 10000 - 30000 | 10000 - 30000 | 10000 - 30000 | GI50 (Jurkat): 0.19 nM |
| Stable | 570 nM | 14 nM | 17.3 min | Unstable | 40 nM | 2 nM | 73% | Stable | Stable | 11 nM | 0.5 nM | CCn1ccc2c3c(=O)cc(-c4ccccc4)[nH]c3ccc21 | 10000 - 30000 | 10000 - 30000 | 7600 nM | 10000 - 30000 | > 100000 nM | 10000 - 30000 | 10000 - 30000 | 10000 - 30000 | GI50 (Jurkat): 0.5 nM |
